Measurements: article PMC8530978 (Bioorganic chemistry, 2021)

What was measured:
[1] = tested on: NCI sixty human tumor cell line panel; test: NCI sixty human tumor cell line panel, single dose 10 μM; type: cell-based; conditions: Homo sapiens, read-out: Mean % growth at 10 μM
[2] = tested on: purified HDAC isoforms (HDAC1, 2, 3, 8 and HDAC6); test: Single concentration; type: biochemical; conditions: 100 μM, HDAC1, 2, 3, 8 and 6
How it was run: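 Recombinant HDAC1, 2, 3, 6 or 8 (1 μL of enzyme stock at 3, 1, 30, 35 or 70 ng/μL respectively) in HDAC-Glo buffer, incubated 3 h at room temperature with test compound in DMSO. HDAC-Glo reagent then added; luminescence read every 3 min for 30 min. Peak signal corrected against a no-enzyme background and divided by the no-inhibitor signal to give % activity remaining.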

[3] = tested on: histone H3 acetylation and tubulin acetylation in HCT116 cells; test: Western blot of histone H3 and tubulin acetylation in HCT116 cells; type: cell-based, human; conditions: HCT116, 24 h, IPEs up to highest concentration 25 μM
How it was run: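 HCT116 cells (2 × 10^6 per T-25 flask) adhered overnight, then given test compound at 1, 10 or 25 μM, or DMSO, for 24 h. Lysed in RIPA; protein measured by BCA. Acetyl-histone H3 and acetyl-tubulin immunoblotted, detected with fluorescent secondary antibodies on an Odyssey scanner.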

HCT 116 cells = test: MTS reduction assay, antiproliferative activity on HCT 116; type: cell-based; conditions: Homo sapiens, HCT-116, 96 h
How it was run: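 HCT116 cells grown in McCoy's 5A with 10% FBS (37 °C, 5% CO2), seeded at 3 × 10^3/well in triplicate and left to adhere overnight. Exposed to test compound at 0.01–100 μM, or DMSO, for 96 h. MTS reagent added for 2 h at 37 °C; absorbance read at 490 nm. Curves of log(concentration) vs response fitted with a variable Hill slope.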

[4] = tested on: HeLaM cells expressing mcherry-α-tubulin; test: Spindle reassembly after recovery from cold shock; type: cell-based; conditions: 8 minutes post-rewarming, versus control
How it was run: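 HeLaM clone stably expressing mCherry-α-tubulin, treated with test compound or DMSO for 30 min at 37 °C, chilled 30 min at 4 °C, then rewarmed at 37 °C. Fixed at 0, 4, 8 and 20 min after rewarming; wide-field fluorescence imaging. Four repeats, 10–30 cells per condition per experiment. Blinded 8-min images scored, and spindle outlines traced to quantify morphology.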

[5] = biological target: tubulin heterodimers, purified from porcine brain (Sus scrofa, UniProt P02554); test: Turbidity-based tubulin polymerization assay; type: biochemical; conditions: for Vmax of tubulin polymerization: 37 °C, exponential phase (DMSO 10 mOD/min)
[6] = tested on: mitotic spindle of HeLaM cells; type: cell-based; conditions: compound 10 μM + MG132 + ZM447439 (DMSO+MG132+ZM447439 3%)
HeLaM cells [7] = test: Flow cytometry cell cycle analysis; type: cell-based
How it was run: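 5 × 10^5 HeLaM cells plated, treated next day with test compound or DMSO for 24, 48 or 72 h. All cells (floating and attached) collected and fixed in 70% ethanol (final). […] 10 μg/ml, 30 min, 37 °C, then propidium iodide in PBS + 2% FBS. SubG1 gated; subG1 excluded before modeling live-cell cycle distribution.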

[8] = tested on: acetylation of SMC3 in HeLaM cells; test: Western blot of SMC3 acetylation in HeLaM cells; type: cell-based; conditions: overnight treatment
How it was run: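 Acetylated SMC3 detected by immunoblot with an anti-acetyl-SMC3 antibody, HRP-conjugated secondary antibody and enhanced chemiluminescence, imaged on film.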

[9] = tested on: HDAC8-null and control HCT116 cells; test: Cytotoxicity in HDAC8-null versus control HCT116 cells; type: cell-based, human; conditions: 10 μM
HeLaM cells [10] = test: Chromosome drops to determine mitotic index; type: cell-based; conditions: 10 μM, after release from thymidine block
How it was run: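 HeLaM cells held in S phase with a single 2 mM thymidine block overnight, washed in PBS and released into test compound for about 9 h, then given ZM447439 for 90 min. Attached and floating cells were pooled, trypsinized, swollen in 0.075 M KCl (10 min, 37 °C), fixed in methanol:acetic acid 3:1 and dropped onto slides. DAPI stain. Mitotic index scored blinded over at least three experiments.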

HeLaM cells [11] = test: Phase contrast time lapse microscopy, mitotic duration; type: cell-based; conditions: asynchronous HeLaM cells, images every 12 min

tubulin heterodimers, purified from porcine brain, sequence (P02554 whole entry): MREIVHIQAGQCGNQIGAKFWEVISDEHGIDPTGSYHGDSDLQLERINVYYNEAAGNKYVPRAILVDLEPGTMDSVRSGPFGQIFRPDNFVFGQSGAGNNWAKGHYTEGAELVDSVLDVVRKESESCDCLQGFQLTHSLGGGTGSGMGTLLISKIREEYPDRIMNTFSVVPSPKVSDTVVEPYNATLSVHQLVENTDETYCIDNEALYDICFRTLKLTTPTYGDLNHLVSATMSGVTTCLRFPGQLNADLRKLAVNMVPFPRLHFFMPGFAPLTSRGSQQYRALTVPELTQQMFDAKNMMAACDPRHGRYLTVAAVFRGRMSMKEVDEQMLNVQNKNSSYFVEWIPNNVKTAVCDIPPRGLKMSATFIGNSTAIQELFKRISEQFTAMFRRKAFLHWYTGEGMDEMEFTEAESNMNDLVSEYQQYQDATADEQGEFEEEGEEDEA
tubulin heterodimers, purified from porcine brain, sequence (P02550 whole entry partner): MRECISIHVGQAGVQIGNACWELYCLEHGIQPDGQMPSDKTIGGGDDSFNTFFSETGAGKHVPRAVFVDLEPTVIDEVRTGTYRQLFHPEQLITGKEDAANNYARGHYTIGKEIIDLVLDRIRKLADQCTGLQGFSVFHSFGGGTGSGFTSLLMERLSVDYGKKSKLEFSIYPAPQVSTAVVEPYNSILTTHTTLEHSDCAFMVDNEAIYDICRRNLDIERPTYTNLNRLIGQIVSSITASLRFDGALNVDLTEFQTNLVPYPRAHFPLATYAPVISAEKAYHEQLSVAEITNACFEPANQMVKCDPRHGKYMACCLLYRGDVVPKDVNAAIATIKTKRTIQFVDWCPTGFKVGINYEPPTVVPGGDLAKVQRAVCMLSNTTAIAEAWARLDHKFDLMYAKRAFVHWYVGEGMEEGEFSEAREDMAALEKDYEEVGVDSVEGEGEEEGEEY

Row | GI50 (HCT 116 cells) [µM] | Vmax of tubulin polymerization ([5]; 10 μM compound) [mOD/min] | Vmax of tubulin polymerization ([5]; 50 μM compound) [mOD/min] | microtubule depolymerization upon cooling ([5]; 50 μM, cooling to ~15°C) | Structure (SMILES) | activity at 10 µM [1] [%] | activity remaining, each HDAC isoform [2] | global histone H3 acetylation and tubulin acetylation [3] | abnormal spindles [4] | spindle collapse [6] | cells in G2/M (HeLaM cells [7]; 48 hours, subG1 excluded (DMSO 10%)) [%] | subG1 population (HeLaM cells [7]; 72 hr post treatment (DMSO 14%)) [%] | SMC3 acetylation [8] | cell killing of parental and HDAC8-null cells [9] | mitotic arrest (mitotic index) (HeLaM cells [10]) | mitotic duration / mitotic arrest (HeLaM cells [11]) [h]
1 | 6.95 | 5.5 | 4.5 | Depolymerization was accelerated | O=C(Cc1ccc(/C=C/C(=O)c2ncc[nH]2)cc1)Nc1ccc(F)cc1 [IPE-7, (E)-2-(4-(3-(1H-Imidazol-2-yl)-3-oxoprop-1-en-1-yl)phenyl)-N-(4-fluorophenyl)acetamide] | 27.5 | 20–80% | no increase in global histone acetylation or tubulin acetylation | significantly more abnormal spindles | 97% | 36 | 58 | no effect on SMC3 acetylation | both parental and HDAC8-null cells were killed | arrested cells in mitosis | 
2 |  |  |  |  | COc1ccc(Cn2ccc3ccc(C(=O)NO)cc32)cc1 [PCI34051, reference compound] |  |  |  |  | did not produce the same aberrant spindle |  |  | an increase in SMC3 acetylation |  |  | 1.5
